Columns and labels:
[1] = Inhibition of bacterial NDM1 expressed in Escherichia coli BL21(DE3) using cefazolin as substrate by spectrometric method; design: species or system Bacteria
Summary of the method: (§1)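 Purified enzymes, overexpressed and purified by earlier methods, assayed under steady-state conditions by UV spectrometry in 50 mM Tris, pH 7.0. Substrate for NDM-1, VIM-2 and L1 was cefazolin (50 µM), read at 262 nm. Substrate for ImiS was imipenem (60 µM), read at 300 nm. Inhibitor varied 0–50 µM; IC50 is the concentration giving 50% loss of activity.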

[2] = test system: Bacteria; test: Inhibition of bacterial ImiS expressed in Escherichia coli BL21(DE3) at 50 uM using imipenem as substrate by spectrometric method relative to control
[3] = Inhibition of bacterial L1 expressed in Escherichia coli BL21(DE3) using cefazolin as substrate by spectrometric method; design: species or system Bacteria; summary of the method: as §1
[4] = test system: Bacteria; test: Inhibition of bacterial VIM2 expressed in Escherichia coli BL21(DE3) at 50 uM using cefazolin as substrate by spectrometric method relative to control
[5] = test system: Bacteria; test: Inhibition of bacterial NDM1 expressed in Escherichia coli DH10B assessed as potentiation of cefazolin-induced antibacterial activity by measuring cefazolin MIC at 32 ug/ml after 16 hrs by broth micro-dilution method (reference value: 8 ug/ml)
[6] = test system: Bacteria; test: Inhibition of bacterial VIM2 expressed in Escherichia coli DH10B assessed as potentiation of cefazolin-induced antibacterial activity by measuring cefazolin MIC at 32 ug/ml after 16 hrs by broth micro-dilution method (reference value: 512 ug/ml)
[7] = test system: Bacteria; test: Inhibition of bacterial ImiS expressed in Escherichia coli DH10B assessed as potentiation of imipenem-induced antibacterial activity by measuring imipenem MIC at 32 ug/ml after 16 hrs by broth micro-dilution method (reference value: 2 ug/ml)
[8] = test system: Bacteria; test: Inhibition of bacterial L1 expressed in Escherichia coli DH10B assessed as potentiation of cefazolin-induced antibacterial activity by measuring cefazolin MIC at 32 ug/ml after 16 hrs by broth micro-dilution method (reference value: 32 ug/ml)
Summary of the method: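 Dose-dependent cefazolin MIC assay against E. coli DH10B expressing L1 from a pBCSK plasmid, with varied inhibitor doses up to 256 µg/mL. Fold decrease in MIC was taken relative to cefazolin alone. Medium pH was monitored during the assay.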

[9] = Inhibition of bacterial VIM2 expressed in Escherichia coli BL21(DE3) using cefazolin as substrate by spectrometric method; design: species or system Bacteria; summary of the method: as §1
[10] = test system: Bacteria; test: Inhibition of bacterial NDM1 expressed in Escherichia coli BL21(DE3) at 50 uM using cefazolin as substrate by spectrometric method relative to control
[11] = Inhibition of bacterial ImiS expressed in Escherichia coli BL21(DE3) using imipenem as substrate by spectrometric method; design: species or system Bacteria; summary of the method: as §1
[12] = test system: Bacteria; test: Inhibition of bacterial NDM1 expressed in Escherichia coli DH10B assessed as potentiation of cefazolin-induced antibacterial activity by measuring fold reduction in cefazolin MIC at 32 ug/ml after 16 hrs by broth micro-dilution method relative to cefazolin alone
[13] = test system: Bacteria; test: Inhibition of bacterial VIM2 expressed in Escherichia coli DH10B assessed as potentiation of cefazolin-induced antibacterial activity by measuring fold reduction in cefazolin MIC at 32 ug/ml after 16 hrs by broth micro-dilution method relative to cefazolin alone

SMILES	IC50 [1]	inhibition [2]	IC50 [3]	inhibition [4]	MIC [5]	MIC [6]	MIC [7]	MIC [8]	IC50 [9]	inhibition [10]	IC50 [11]	fold change (FC) [12]	fold change (FC) [13]
O=C(O)CN1C(=O)/C(=C/c2ccco2)SC1=S	47000 nM	< 50%	1700 nM	< 50%	8 µg/mL	512 µg/mL	2 µg/mL	8 µg/mL					
O=C(O)CN1C(=O)/C(=C/c2ccc(C(F)(F)F)cc2)SC1=S	14300 nM	< 50%	110 nM		4 µg/mL	256 µg/mL	1 µg/mL	8 µg/mL	12700 nM				
O=C(O)CN1C(=O)/C(=C/c2ccc(Cl)cc2Cl)SC1=S	21500 nM	< 50%	80 nM		4 µg/mL	256 µg/mL	4 µg/mL	16 µg/mL	25100 nM				
COc1ccc(/C=C2\SC(=S)N(CC(=O)O)C2=O)cc1	25100 nM	< 50%	600 nM	< 50%	4 µg/mL	512 µg/mL	2 µg/mL	8 µg/mL					
O=C(O)CN1C(=O)/C(=C/c2cccc3ccccc23)SC1=S		< 50%	280 nM		8 µg/mL	512 µg/mL	1 µg/mL	8 µg/mL	27900 nM	< 50%			
O=C(O)c1ccc(N2C(=O)/C(=C/c3ccccc3)SC2=S)cc1	8700 nM		210 nM	< 50%	1 µg/mL	512 µg/mL	1 µg/mL	8 µg/mL			18300 nM	4 to 8	
O=C(O)c1ccc(N2C(=O)/C(=C/c3ccco3)SC2=S)cc1	690 nM	< 50%	180 nM	< 50%	4 µg/mL	512 µg/mL	1 µg/mL	8 µg/mL					
O=C(O)c1ccc(N2C(=O)/C(=C/c3cccs3)SC2=S)cc1	14300 nM	< 50%	590 nM	< 50%	4 µg/mL	512 µg/mL	1 µg/mL	8 µg/mL					
O=C(O)c1ccc(N2C(=O)/C(=C/c3cccc4ccccc34)SC2=S)cc1			100 nM	< 50%	8 µg/mL	512 µg/mL	1 µg/mL	8 µg/mL		< 50%	6900 nM		
O=C(O)CN1C(=O)/C(=C/c2ccccc2)SC1=S		< 50%	320 nM	< 50%	8 µg/mL	256 µg/mL	2 µg/mL	8 µg/mL		< 50%			
O=C(O)c1ccc(N2C(=O)/C(=C/c3ccc(Cl)cc3Cl)SC2=S)cc1	10600 nM		30 nM		1 µg/mL	128 µg/mL	1 µg/mL	8 µg/mL	3500 nM		7600 nM	4 to 8	4
O=C(O)CN1C(=O)/C(=C/c2ccc3ccccc3c2)SC1=S		< 50%	370 nM	< 50%	16 µg/mL	512 µg/mL	2 µg/mL	8 µg/mL		< 50%			
O=C(O)c1ccc(N2C(=O)/C(=C/c3ccc4ccccc4c3)SC2=S)cc1			120 nM		> 64 µg/mL	128 µg/mL	1 µg/mL	8 µg/mL	1900 nM	< 50%	16500 nM		4
O=C(O)c1ccc(N2C(=O)/C(=C/c3ccccn3)SC2=S)cc1	1130 nM	< 50%	210 nM		2 µg/mL	128 µg/mL	2 µg/mL	8 µg/mL	920 nM			4 to 8	4
O=C(O)c1ccc(N2C(=O)/C(=C/c3ccc(C(F)(F)F)cc3)SC2=S)cc1	10600 nM		70 nM		4 µg/mL	128 µg/mL	1 µg/mL	8 µg/mL	2360 nM		7800 nM		4
O=C(O)c1ccc(N2C(=O)/C(=C/c3ccc(F)cc3)SC2=S)cc1	8400 nM		80 nM		2 µg/mL	256 µg/mL	1 µg/mL	8 µg/mL	6900 nM		3600 nM		
O=C(O)CN1C(=O)/C(=C/c2ccccn2)SC1=S			160 nM	< 50%	8 µg/mL	512 µg/mL	2 µg/mL	8 µg/mL		< 50%	19100 nM		
O=C(O)CN1C(=O)/C(=C/c2ccc(F)cc2)SC1=S	15400 nM	< 50%	200 nM		4 µg/mL	256 µg/mL	2 µg/mL	8 µg/mL	14400 nM				
COc1ccc(/C=C(\S)C(=O)O)cc1		< 50%	320 nM		16 µg/mL	256 µg/mL	2 µg/mL	16 µg/mL	4700 nM	< 50%			
O=C(O)CN1C(=O)/C(=C/c2ccc(Cl)cc2)SC1=S		< 50%	220 nM		8 µg/mL	512 µg/mL	2 µg/mL	8 µg/mL	15300 nM	< 50%			
O=C(O)CN1C(=O)/C(=C/c2cccs2)SC1=S		< 50%	770 nM	< 50%	8 µg/mL	512 µg/mL	2 µg/mL	8 µg/mL		< 50%			
